Test results: ChEMBL document CHEMBL1135810, “Water-soluble, core-modified porphyrins as novel, longer-wavelength-absorbing sensitizers for photodynamic therapy. II. Effects of core heteroatoms and meso-substituents on biological activity” (J Med Chem, 2002)

test system: Colon 26; test: Effective concentration required to give 50% cell kill with 4 J/cm**2 of light.(Dark and light induced toxicity towards murine colon carcinoma cell line(COLO-26 cells)); type: functional, cell-based; conditions: Mus musculus, Colon 26, light or radiation study
Method in brief: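 Colo-26 mouse colon carcinoma cells grown in RPMI 1640 with 10% fetal calf serum at 37 °C, 5% CO2, plated at 5×10^3 cells/well the evening before. Cells were PBS-washed, then kept 24 h at 37 °C in the dark with graded sensitizer in HBSS, washed, and irradiated in PBS with filtered 590–800 nm light (methods state 570–800 nm) to 4 J cm-2. Dark controls were not irradiated. After 24 h in growth medium, MTT survival was read, and EC50 was taken from surviving fraction vs concentration.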

| SMILES | EC50 |
| --- | --- |
| O=C(O)COc1ccc(-c2c3nc(c(-c4ccc(F)cc4)c4ccc(s4)c(-c4ccc(F)cc4)c4nc(c(-c5ccc(OCC(=O)O)cc5)c5ccc2s5)C=C4)C=C3)cc1 | 430 nM |
| O=S(=O)(O)c1ccc(-c2c3nc(c(-c4ccc(F)cc4)c4ccc([se]4)c(-c4ccc(F)cc4)c4nc(c(-c5ccc(S(=O)(=O)O)cc5)c5ccc2[se]5)C=C4)C=C3)cc1 | 7900 nM |
| Cc1ccc(-c2c3nc(c(-c4ccc(S(=O)(=O)O)cc4)c4ccc(s4)c(-c4ccc(S(=O)(=O)O)cc4)c4nc(c(-c5ccc(C)cc5S(=O)(=O)O)c5ccc2s5)C=C4)C=C3)c(S(=O)(=O)O)c1 | 12000 nM |
| O=S(=O)(O)c1ccc(-c2c3nc(c(-c4ccc(S(=O)(=O)O)cc4)c4ccc(s4)c(-c4ccc(S(=O)(=O)O)cc4)c4nc(c(-c5ccc(S(=O)(=O)O)cc5)c5ccc2s5)C=C4)C=C3)cc1 | 30000 nM |
| O=C(O)COc1ccc(-c2c3nc(c(-c4ccccc4)c4ccc(s4)c(-c4ccccc4)c4nc(c(-c5ccc(OCC(=O)O)cc5)c5ccc2s5)C=C4)C=C3)cc1 | 150 nM |
| CN(C)c1ccc(-c2c3nc(c(-c4ccc(S(=O)(=O)O)cc4)c4ccc(s4)c(-c4ccc(S(=O)(=O)O)cc4)c4nc(c(-c5ccc(N(C)C)cc5)c5ccc2s5)C=C4)C=C3)cc1 | 640 nM |
| O=S(=O)(O)c1ccc(-c2c3nc(c(-c4ccc(S(=O)(=O)O)cc4)c4ccc([nH]4)c(-c4ccc(S(=O)(=O)O)cc4)c4ccc(s4)c(-c4ccc(S(=O)(=O)O)cc4)c4nc2C=C4)C=C3)cc1 | > 100000 nM |
| O=S(=O)(O)c1ccc(-c2c3nc(c(-c4ccc(C(F)(F)F)cc4)c4ccc(s4)c(-c4ccc(C(F)(F)F)cc4)c4nc(c(-c5ccc(S(=O)(=O)O)cc5)c5ccc2s5)C=C4)C=C3)cc1 | > 100000 nM |
| O=S(=O)(O)c1ccc(-c2c3nc(c(-c4ccc(F)cc4)c4ccc(s4)c(-c4ccc(F)cc4)c4nc(c(-c5ccc(S(=O)(=O)O)cc5)c5ccc2[se]5)C=C4)C=C3)cc1 | 2100 nM |
| O=S(=O)(O)c1ccc(-c2c3nc(c(-c4ccc(F)cc4)c4ccc(s4)c(-c4ccc(F)cc4)c4nc(c(-c5ccc(S(=O)(=O)O)cc5)c5ccc2[nH]5)C=C4)C=C3)cc1 | 2100 nM |
| O=S(=O)(O)c1ccc(-c2c3nc(c(-c4ccc(F)cc4)c4ccc(s4)c(-c4ccc(F)cc4)c4nc(c(-c5ccc(S(=O)(=O)O)cc5)c5ccc2s5)C=C4)C=C3)cc1 | 1600 nM |
| O=S(=O)(O)c1ccc(-c2c3nc(c(-c4ccc(S(=O)(=O)O)cc4)c4ccc([nH]4)c(-c4ccc(S(=O)(=O)O)cc4)c4ccc([nH]4)c(-c4ccc(S(=O)(=O)O)cc4)c4nc2C=C4)C=C3)cc1 | 125000 nM |
| O=S(=O)(O)c1ccc(-c2c3nc(c(-c4ccc(F)cc4)c4ccc([se]4)c(-c4ccc(F)cc4)c4nc(c(-c5ccc(S(=O)(=O)O)cc5)c5ccc2s5)C=C4)C=C3)cc1 | 1200 nM |
| O=S(=O)(O)c1ccc(-c2c3nc(c(-c4ccc(S(=O)(=O)O)cc4)c4ccc([se]4)c(-c4ccc(S(=O)(=O)O)cc4)c4nc(c(-c5ccc(S(=O)(=O)O)cc5)c5ccc2[se]5)C=C4)C=C3)cc1 | > 100000 nM |
